# Columns and labels:
# Format in all cases: functional
# COLO 205 = assay: Growth inhibition of human COLO205 cells assessed as cell viability at 100 uM incubated for 48 hrs by sulforhodamine B assay; conditions: COLO 205, 48 h, read-out: Activity
# SK-OV-3 = assay: Growth inhibition of human SKOV3 cells assessed as cell viability at 100 uM incubated for 48 hrs by sulforhodamine B assay; conditions: SK-OV-3, 48 h, read-out: Activity
# EKVX = assay: Growth inhibition of human EKVX cells assessed as cell viability at 100 uM incubated for 48 hrs by sulforhodamine B assay; conditions: read-out: Activity
# RXF 393 = assay: Growth inhibition of human RXF393 cells assessed as cell viability at 0.1 uM incubated for 48 hrs by sulforhodamine B assay; conditions: RXF 393, 48 h, read-out: Activity
# SK-MEL-2 [1] = assay: Growth inhibition of human SK-MEL-2 cells assessed as cell viability at 0.001 uM incubated for 48 hrs by sulforhodamine B assay relative to control; conditions: SK-MEL-2, 48 h, read-out: Activity
# MCF7 = assay: Growth inhibition of human MCF7 cells assessed as cell viability at 0.001 uM incubated for 48 hrs by sulforhodamine B assay relative to control; conditions: MCF7, 48 h, read-out: Activity
# SNB-75 = assay: Cell cycle arrest in human SNB75 cells assessed as accumulation in G2/M phase at 2 uM incubated for 24 hrs by propidium iodide based flow cytometry (reference value: 10.46 %)
# Method in brief: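 SNB-75 cells were exposed to 2 µM for 24 h at 37 °C, 5% CO2, then washed with PBS and fixed in 70% ethanol on ice for 15 min. They were stained 1 h at room temperature with 50 µg/mL propidium iodide, 0.1 mg/mL RNase A and 0.05% Triton X-100. DNA content was read by flow cytometry to give the % of cells in pre-G1, G0/G1, S and G2/M.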
# SK-MEL-2 [2] = assay: Growth inhibition of human SK-MEL-2 cells assessed as cell viability at 0.1 uM incubated for 48 hrs by sulforhodamine B assay; conditions: SK-MEL-2, 48 h, read-out: Activity
# SW-620 = assay: Growth inhibition of human SW620 cells assessed as cell viability at 0.001 uM incubated for 48 hrs by sulforhodamine B assay relative to control; conditions: SW-620, 48 h, read-out: Activity
# OVCAR-4 = assay: Growth inhibition of human OVCAR4 cells incubated for 48 hrs by sulforhodamine B assay; conditions: OVCAR-4, 48 h
# Method in brief: (§1)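 NCI-60 five-dose SRB assay in RPMI 1640 with 5% FBS, 37 °C, 5% CO2. Compound given at five tenfold dilutions, 0.01–100 µM, for 48 h. Adherent cells fixed with TCA, suspension cells with 16% final TCA. Bound SRB read at 515 nm and growth calculated against time-zero and untreated controls. GI50 taken from dose–response curves as the concentration giving a 50% decrease in net cell growth.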
# SF-268 = assay: Growth inhibition of human SF268 cells incubated for 48 hrs by sulforhodamine B assay; conditions: SF-268, 48 h
# Method in brief: (§2)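 NCI-60 five-dose SRB assay. Cells were exposed for 48 h to tenfold dilutions of 0.01, 0.1, 1, 10 and 100 µM, in RPMI 1640 with 5% FBS. Plates fixed with TCA at the time of drug addition served as the time-zero reference. GI50 is the concentration giving a 50% reduction in net growth. TGI is total growth inhibition. LC50 is a net 50% loss of the initial cells.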
# HT-29 = assay: Growth inhibition of human HT-29 cells incubated for 48 hrs by sulforhodamine B assay; conditions: HT-29, 48 h; method in brief: as §1
# HCT-116 [3] = assay: Growth inhibition of human HCT116 cells assessed as cell viability at 0.1 uM incubated for 48 hrs by sulforhodamine B assay; conditions: HCT-116, 48 h, read-out: Activity
# SF-539 = assay: Growth inhibition of human SF539 cells assessed as cell viability at 0.1 uM incubated for 48 hrs by sulforhodamine B assay; conditions: SF-539, 48 h, read-out: Activity
# NCI-H460 = assay: Growth inhibition of human NCI-H460 cells assessed as cell viability at 0.001 uM incubated for 48 hrs by sulforhodamine B assay relative to control; conditions: NCI-H460, 48 h, read-out: Activity
# HOP-62 = assay: Growth inhibition of human HOP62 cells assessed as cell viability at 1 uM incubated for 48 hrs by sulforhodamine B assay; conditions: HOP-62, 48 h, read-out: Activity
# SK-MEL-28 = assay: Growth inhibition of human SK-MEL-28 cells assessed as cell viability at 0.001 uM incubated for 48 hrs by sulforhodamine B assay relative to control; conditions: SK-MEL-28, 48 h, read-out: Activity
# MDA-MB-468 = assay: Growth inhibition of human MDA-MB-468 cells assessed as cell viability at 1 uM incubated for 48 hrs by sulforhodamine B assay; conditions: MDA-MB-468, 48 h, read-out: Activity
# HL-60(TB) = assay: Growth inhibition of human HL-60(TB) cells assessed as cell viability at 0.001 uM incubated for 48 hrs by sulforhodamine B assay relative to control; conditions: HL-60, 48 h, read-out: Activity
# HCT-15 = assay: Growth inhibition of human HCT15 cells assessed as cell viability at 0.001 uM incubated for 48 hrs by sulforhodamine B assay relative to control; conditions: HCT-15, 48 h, read-out: Activity
# BT-549 = assay: Growth inhibition of human BT549 cells assessed as cell viability at 0.001 uM incubated for 48 hrs by sulforhodamine B assay relative to control; conditions: BT-549, 48 h, read-out: Activity
# OVCAR-8 = assay: Growth inhibition of human OVCAR8 cells incubated for 48 hrs by sulforhodamine B assay; conditions: OVCAR-8, 48 h; method in brief: as §2
# MDA-MB-231 = assay: Growth inhibition of human MDA-MB-231 cells assessed as cell viability at 1 uM incubated for 48 hrs by sulforhodamine B assay; conditions: MDA-MB-231, 48 h, read-out: Activity
# K562 = assay: Growth inhibition of human K562 cells assessed as cell viability at 1 uM incubated for 48 hrs by sulforhodamine B assay; conditions: K562, 48 h, read-out: Activity
# HCT-116 [4] = assay: Growth inhibition of human HCT116 cells assessed as cell viability at 1 uM incubated for 48 hrs by sulforhodamine B assay; conditions: HCT-116, 48 h, read-out: Activity
# [5] = read-out: LC50 (the source's name)
# [6] = read-out: pLC50 (the source's name) (converted)
smiles,measurement,setting,value
CC1=C(C(=O)OCc2ccccc2)C(c2ccc3c(c2)OCO3)n2c(nc3ccccc32)N1 (racemic),viability at 100 µM,COLO 205,39%
same,viability at 100 µM,SK-OV-3,42%
same,viability at 100 µM,EKVX,29%
same,viability at 0.1 µM,RXF 393,90%
same,viability at 0.001 µM,SK-MEL-2 [1],97%
same,viability at 0.001 µM,MCF7,86%
same,Activity,SNB-75,37.59%
same,viability at 0.1 µM,SK-MEL-2 [2],101%
same,viability at 0.001 µM,SW-620,98%
same,GI50,OVCAR-4; read-out: GI50,13.3 µM
same,CC50,OVCAR-4; [5],> 100 µM
same,TGI,OVCAR-4; read-out: TGI,> 100 µM
same,GI50,OVCAR-4; read-out: pGI50 (converted),13.2 µM
same,CC50,OVCAR-4; [6],> 100 µM
same,TGI,OVCAR-4; read-out: pTGI,> 100 µM
same,GI50,SF-268; read-out: GI50,0.51 µM
same,LC50,SF-268; read-out: LC50,> 100 µM
same,TGI,SF-268; read-out: TGI,> 100 µM
same,GI50,SF-268; read-out: pGI50 (converted),0.513 µM
same,LC50,SF-268; read-out: pLC50 (converted),> 100 µM
same,TGI,SF-268; read-out: pTGI,> 100 µM
same,GI50,HT-29; read-out: GI50,0.34 µM
same,LC50 (50% net cell kill),HT-29; read-out: LC50,> 100 µM
same,TGI,HT-29; read-out: TGI,> 100 µM
same,GI50,HT-29; read-out: pGI50 (converted),0.347 µM
same,LC50 (50% net cell kill),HT-29; read-out: pLC50 (converted),> 100 µM
same,TGI,HT-29; read-out: pTGI,> 100 µM
same,viability at 0.1 µM,HCT-116 [3],100%
same,viability at 0.1 µM,SF-539,92%
same,viability at 0.001 µM,NCI-H460,98%
same,viability at 1 µM,HOP-62,44%
same,viability at 0.001 µM,SK-MEL-28,98%
same,viability at 1 µM,MDA-MB-468,-9%
same,viability at 0.001 µM,HL-60(TB),95%
same,viability at 0.001 µM,HCT-15,92%
same,viability at 0.001 µM,BT-549,95%
same,GI50,OVCAR-8; read-out: GI50,0.63 µM
same,CC50,OVCAR-8; [5],> 100 µM
same,TGI,OVCAR-8; read-out: TGI,> 100 µM
same,GI50,OVCAR-8; read-out: pGI50 (converted),0.631 µM
same,CC50,OVCAR-8; [6],> 100 µM
same,TGI,OVCAR-8; read-out: pTGI,> 100 µM
same,viability at 1 µM,MDA-MB-231,56%
same,viability at 1 µM,K562,23%
same,viability at 1 µM,HCT-116 [4],26%
